From ChEMBL document CHEMBL1145427, “Quick assembly of 1,4-diphenyltriazoles as probes targeting beta-amyloid aggregates in Alzheimer's disease” (J Med Chem, 2007)
Each block holds one compound with its values, some of them ahead of it.

Experiments:
[1] = Displacement of [125I]IMPY from beta amyloid protein plaques in Alzheimer's disease patient brain; parameters: species or system Homo sapiens
Outline: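 Competition binding to pooled gray-matter homogenates from four AD brains (approximately 100 mg wet tissue/mL in PBS pH 7.4; 20–50 μg per tube). [125I]2 at 0.04–0.06 nM; inhibitors 10^-5–10^-10 M in PBS with 0.1% BSA; final volume 1 mL. Nonspecific binding with 600 nM 2. Incubated 37 °C, 2 h; GF/B filtration, gamma counting. Ki from nonlinear regression.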

Spleen [2] = assay: Biodistribution in ICR mouse spleen at 5 to 10 uCi, iv after 1 hr; type: ADME, organism-based; details: in vivo
Outline: (§1)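 Male ICR mice (22–25 g) under isoflurane anesthesia; [125I] or [18F] tracer (5–10 μCi) in 0.15 mL of 0.1% bovine serum albumin solution injected into the tail vein. Groups of n = 3 per time point, killed by cervical dislocation. Organs removed, weighed and gamma-counted against diluted aliquots of injected dose, giving % dose/organ and % ID/g. Total blood activity assumed as 7% of body weight.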

Heart [3] = assay: Biodistribution in ICR mouse heart at 5 to 10 uCi, iv after 2 hrs; type: ADME, organism-based; details: in vivo; outline: as §1
Thyroid gland [4] = assay: Biodistribution in ICR mouse thyroid at 5 to 10 uCi, iv after 2 mins; type: ADME, organism-based; details: in vivo; outline: as §1
Blood [5] = assay: Biodistribution in ICR mouse blood at 5 to 10 uCi, iv after 30 mins; type: ADME, organism-based; details: in vivo, 0.5 h; outline: as §1
Thyroid gland [6] = assay: Biodistribution in ICR mouse thyroid at 5 to 10 uCi, iv after 1 hr; type: ADME, organism-based; details: in vivo; outline: as §1
Muscle tissue [7] = assay: Biodistribution in ICR mouse muscle at 5 to 10 uCi, iv after 2 hrs; type: ADME, organism-based; details: in vivo; outline: as §1
Thyroid gland [8] = assay: Biodistribution in ICR mouse thyroid at 5 to 10 uCi, iv after 30 mins; type: ADME, organism-based; details: in vivo, 0.5 h; outline: as §1
Zone of skin [9] = assay: Biodistribution in ICR mouse skin at 5 to 10 uCi, iv after 30 mins; type: ADME, organism-based; details: in vivo, 0.5 h; outline: as §1
Muscle tissue [10] = assay: Biodistribution in ICR mouse muscle at 5 to 10 uCi, iv after 2 mins; type: ADME, organism-based; details: in vivo; outline: as §1
Zone of skin [11] = assay: Biodistribution in ICR mouse skin at 5 to 10 uCi, iv after 1 hr; type: ADME, organism-based; details: in vivo; outline: as §1
Lung [12] = assay: Biodistribution in ICR mouse lung at 5 to 10 uCi, iv after 2 hrs; type: ADME, organism-based; details: in vivo; outline: as §1
Heart [13] = assay: Biodistribution in ICR mouse heart at 5 to 10 uCi, iv after 1 hr; type: ADME, organism-based; details: in vivo; outline: as §1
Kidney [14] = assay: Biodistribution in ICR mouse kidney at 5 to 10 uCi, iv after 2 hrs; type: ADME, organism-based; details: in vivo; outline: as §1
Thyroid gland [15] = assay: Biodistribution in ICR mouse thyroid at 5 to 10 uCi, iv after 2 hrs; type: ADME, organism-based; details: in vivo; outline: as §1
Liver [16] = assay: Biodistribution in ICR mouse liver at 5 to 10 uCi, iv after 2 hrs; type: ADME, organism-based; details: in vivo; outline: as §1
Heart [17] = assay: Biodistribution in ICR mouse heart at 5 to 10 uCi, iv after 30 mins; type: ADME, organism-based; details: in vivo, 0.5 h; outline: as §1
Zone of skin [18] = assay: Biodistribution in ICR mouse skin at 5 to 10 uCi, iv after 2 mins; type: ADME, organism-based; details: in vivo; outline: as §1
Brain [19] = assay: Biodistribution in ICR mouse brain at 5 to 10 uCi, iv after 30 mins; type: ADME, organism-based; details: in vivo, 0.5 h; outline: as §1
Muscle tissue [20] = assay: Biodistribution in ICR mouse muscle at 5 to 10 uCi, iv after 30 mins; type: ADME, organism-based; details: in vivo, 0.5 h; outline: as §1
Liver [21] = assay: Biodistribution in ICR mouse liver at 5 to 10 uCi, iv after 2 mins; type: ADME, organism-based; details: in vivo; outline: as §1
Zone of skin [22] = assay: Biodistribution in ICR mouse skin at 5 to 10 uCi, iv after 2 hrs; type: ADME, organism-based; details: in vivo; outline: as §1
Kidney [23] = assay: Biodistribution in ICR mouse kidney at 5 to 10 uCi, iv after 1 hr; type: ADME, organism-based; details: in vivo; outline: as §1
[24] = Partition coefficient, log P of the compound; type: physicochemical; details: octanol/water
Outline: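 [125I] or [18F] tracer mixed with 3 g each of 1-octanol and 0.1 M phosphate buffer pH 7.4. Vortexed 3 min at room temperature, then centrifuged 5 min. Two 0.5 g samples from each layer counted; PC is the ratio of cpm/g in octanol to cpm/g in buffer. The octanol layer was repartitioned until values were consistent.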

Brain [25] = assay: Biodistribution in ICR mouse brain at 5 to 10 uCi, iv after 2 hrs; type: ADME, organism-based; details: in vivo; outline: as §1
Heart [26] = assay: Biodistribution in ICR mouse heart at 5 to 10 uCi, iv after 2 mins; type: ADME, organism-based; details: in vivo; outline: as §1
Spleen [27] = assay: Biodistribution in ICR mouse spleen at 5 to 10 uCi, iv after 30 mins; type: ADME, organism-based; details: in vivo, 0.5 h; outline: as §1
Lung [28] = assay: Biodistribution in ICR mouse lung at 5 to 10 uCi, iv after 2 mins; type: ADME, organism-based; details: in vivo; outline: as §1
Spleen [29] = assay: Biodistribution in ICR mouse spleen at 5 to 10 uCi, iv after 2 hrs; type: ADME, organism-based; details: in vivo; outline: as §1
Lung [30] = assay: Biodistribution in ICR mouse lung at 5 to 10 uCi, iv after 30 mins; type: ADME, organism-based; details: in vivo, 0.5 h; outline: as §1
Kidney [31] = assay: Biodistribution in ICR mouse kidney at 5 to 10 uCi, iv after 2 mins; type: ADME, organism-based; details: in vivo; outline: as §1
Liver [32] = assay: Biodistribution in ICR mouse liver at 5 to 10 uCi, iv after 30 mins; type: ADME, organism-based; details: in vivo, 0.5 h; outline: as §1
Muscle tissue [33] = assay: Biodistribution in ICR mouse muscle at 5 to 10 uCi, iv after 1 hr; type: ADME, organism-based; details: in vivo; outline: as §1
Blood [34] = assay: Biodistribution in ICR mouse blood at 5 to 10 uCi, iv after 2 hrs; type: ADME, organism-based; details: in vivo; outline: as §1
Blood [35] = assay: Biodistribution in ICR mouse blood at 5 to 10 uCi, iv after 2 mins; type: ADME, organism-based; details: in vivo; outline: as §1
Spleen [36] = assay: Biodistribution in ICR mouse spleen at 5 to 10 uCi, iv after 2 mins; type: ADME, organism-based; details: in vivo; outline: as §1
Blood [37] = assay: Biodistribution in ICR mouse blood at 5 to 10 uCi, iv after 1 hr; type: ADME, organism-based; details: in vivo; outline: as §1
Brain [38] = assay: Biodistribution in ICR mouse brain at 5 to 10 uCi, iv after 2 mins; type: ADME, organism-based; details: in vivo; outline: as §1
Kidney [39] = assay: Biodistribution in ICR mouse kidney at 5 to 10 uCi, iv after 30 mins; type: ADME, organism-based; details: in vivo, 0.5 h; outline: as §1
Brain [40] = assay: Biodistribution in ICR mouse brain at 5 to 10 uCi, iv after 1 hr; type: ADME, organism-based; details: in vivo; outline: as §1
Liver [41] = assay: Biodistribution in ICR mouse liver at 5 to 10 uCi, iv after 1 hr; type: ADME, organism-based; details: in vivo; outline: as §1
Lung [42] = assay: Biodistribution in ICR mouse lung at 5 to 10 uCi, iv after 1 hr; type: ADME, organism-based; details: in vivo; outline: as §1

- Ki [1]: 10 nM
Structure (SMILES): CN(C)c1ccc(-c2cn(-c3ccc(OCCO)cc3)nn2)cc1

- Ki [1]: 8.4 nM
Structure (SMILES): CN(C)c1ccc(-c2cn(-c3ccc(OCCOCCOCCF)cc3)nn2)cc1

- Ki [1]: 30 nM
Structure (SMILES): CNc1ccc(-c2cn(-c3ccc(OCCOCCOCCF)cc3)nn2)cc1

- Drug uptake (Spleen [2]): 0.89 % ID/g
- Drug uptake (Heart [3]): 0.56 % ID/g
- Drug uptake (Thyroid gland [4]): 3.17 % ID/g
- Drug uptake (Blood [5]): 1.63 % ID/g
- Drug uptake (Thyroid gland [6]): 17 % ID/g
- Drug uptake (Muscle tissue [7]): 0.36 % ID/g
- Drug uptake (Thyroid gland [8]): 11 % ID/g
- Drug uptake (Zone of skin [9]): 2.2 % ID/g
- Drug uptake (Muscle tissue [10]): 0.76 % ID/g
- Drug uptake (Zone of skin [11]): 1.93 % ID/g
- Drug uptake (Lung [12]): 1.43 % ID/g
- Drug uptake (Heart [13]): 0.78 % ID/g
- Drug uptake (Kidney [14]): 1.52 % ID/g
- Drug uptake (Thyroid gland [15]): 89.1 % ID/g
- Drug uptake (Liver [16]): 2.49 % ID/g
- Drug uptake (Heart [17]): 1.34 % ID/g
- Drug uptake (Zone of skin [18]): 0.71 % ID/g
- Drug uptake (Brain [19]): 1.94 % ID/g
- Drug uptake (Muscle tissue [20]): 1.11 % ID/g
- Drug uptake (Liver [21]): 17.4 % ID/g
- Drug uptake (Zone of skin [22]): 1.19 % ID/g
- Drug uptake (Kidney [23]): 2.13 % ID/g
- logP [24]: 3.4
- Drug uptake (Brain [25]): 0.29 % ID/g
- Drug uptake (Heart [26]): 6.61 % ID/g
- Drug uptake (Spleen [27]): 1.35 % ID/g
- Drug uptake (Lung [28]): 8.93 % ID/g
- Drug uptake (Spleen [29]): 0.69 % ID/g
- Drug uptake (Lung [30]): 2.55 % ID/g
- Drug uptake (Kidney [31]): 11.5 % ID/g
- Drug uptake (Liver [32]): 6.93 % ID/g
- Drug uptake (Muscle tissue [33]): 0.61 % ID/g
- Drug uptake (Blood [34]): 1.21 % ID/g
- Drug uptake (Blood [35]): 2.84 % ID/g
- Drug uptake (Spleen [36]): 5.32 % ID/g
- Drug uptake (Blood [37]): 1.33 % ID/g
- Drug uptake (Brain [38]): 7.22 % ID/g
- Drug uptake (Kidney [39]): 3.66 % ID/g
- Drug uptake (Brain [40]): 0.64 % ID/g
- Drug uptake (Liver [41]): 3.74 % ID/g
- Drug uptake (Lung [42]): 1.66 % ID/g
Structure (SMILES): CN(C)c1ccc(-c2cn(-c3ccc([125I])cc3)nn2)cc1
